The values below come from ChEMBL document CHEMBL2396629, “Synthesis and biological evaluation of 4,5-dihydro-1H-pyrazole derivatives as potential nNOS/iNOS selective inhibitors. Part 2: Influence of diverse substituents in both the phenyl moiety and the acyl group” (Bioorg Med Chem, 2013).

Structures are written as SMILES.

Assay [1] deals with T1, Nitric oxide synthase 1 (Homo sapiens, UniProt P29475). As to the kind of experiment: Inhibition of recombinant nNOS (unknown origin) assessed as conversion of L-[3H]-arginine to L-[3H]-citrulline at 1 mM after 30 mins. Put shortly: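 Recombinant nNOS (21.05 nmol/min/mg) in 25 mM Tris-HCl pH 7.6 with DTT, H4-biopterin, FAD, inosine, BSA, CaCl2, L-arginine and 50 nM L-[3H]-arginine. Compound at 1 mM; 37 °C, 30 min. Stopped with cold HEPES/EGTA/L-citrulline pH 5.5, Dowex-50W (Na+) separation, [3H]-citrulline by scintillation. NADPH-omitted blank subtracted. Mean of three experiments in triplicate.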

Assay [2] deals with T1, Nitric oxide synthase 1. Kind of assay: Inhibition of recombinant nNOS (unknown origin) assessed as conversion of L-[3H]-arginine to L-[3H]-citrulline after 30 mins. In short, it runs like this: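 Bredt–Snyder radiometric citrulline assay using recombinant nNOS in 25 mM Tris-HCl pH 7.6 with DTT, H4-biopterin, FAD, inosine, BSA, 0.1 mM CaCl2, L-arginine and 50 nM L-[3H]-arginine. Incubated at 37 °C for 30 min, then Dowex-50W separation and scintillation counting. Blank without NADPH subtracted. IC50 given in mM.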

In assay [3] the target is Nitric oxide synthase, inducible (Homo sapiens) (UniProt P35228). As to the kind of experiment: Inhibition of recombinant iNOS (unknown origin) assessed as conversion of L-[3H]-arginine to L-[3H]-citrulline at 1 mM after 30 mins. Put shortly:
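Recombinant iNOS was tested with each compound at 1 mM. Activity is expressed relative to control and reported as % inhibition. Each value is the mean of three experiments, each run in triplicate.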

Sequence of Nitric oxide synthase, inducible (Homo sapiens) (P35228 whole entry): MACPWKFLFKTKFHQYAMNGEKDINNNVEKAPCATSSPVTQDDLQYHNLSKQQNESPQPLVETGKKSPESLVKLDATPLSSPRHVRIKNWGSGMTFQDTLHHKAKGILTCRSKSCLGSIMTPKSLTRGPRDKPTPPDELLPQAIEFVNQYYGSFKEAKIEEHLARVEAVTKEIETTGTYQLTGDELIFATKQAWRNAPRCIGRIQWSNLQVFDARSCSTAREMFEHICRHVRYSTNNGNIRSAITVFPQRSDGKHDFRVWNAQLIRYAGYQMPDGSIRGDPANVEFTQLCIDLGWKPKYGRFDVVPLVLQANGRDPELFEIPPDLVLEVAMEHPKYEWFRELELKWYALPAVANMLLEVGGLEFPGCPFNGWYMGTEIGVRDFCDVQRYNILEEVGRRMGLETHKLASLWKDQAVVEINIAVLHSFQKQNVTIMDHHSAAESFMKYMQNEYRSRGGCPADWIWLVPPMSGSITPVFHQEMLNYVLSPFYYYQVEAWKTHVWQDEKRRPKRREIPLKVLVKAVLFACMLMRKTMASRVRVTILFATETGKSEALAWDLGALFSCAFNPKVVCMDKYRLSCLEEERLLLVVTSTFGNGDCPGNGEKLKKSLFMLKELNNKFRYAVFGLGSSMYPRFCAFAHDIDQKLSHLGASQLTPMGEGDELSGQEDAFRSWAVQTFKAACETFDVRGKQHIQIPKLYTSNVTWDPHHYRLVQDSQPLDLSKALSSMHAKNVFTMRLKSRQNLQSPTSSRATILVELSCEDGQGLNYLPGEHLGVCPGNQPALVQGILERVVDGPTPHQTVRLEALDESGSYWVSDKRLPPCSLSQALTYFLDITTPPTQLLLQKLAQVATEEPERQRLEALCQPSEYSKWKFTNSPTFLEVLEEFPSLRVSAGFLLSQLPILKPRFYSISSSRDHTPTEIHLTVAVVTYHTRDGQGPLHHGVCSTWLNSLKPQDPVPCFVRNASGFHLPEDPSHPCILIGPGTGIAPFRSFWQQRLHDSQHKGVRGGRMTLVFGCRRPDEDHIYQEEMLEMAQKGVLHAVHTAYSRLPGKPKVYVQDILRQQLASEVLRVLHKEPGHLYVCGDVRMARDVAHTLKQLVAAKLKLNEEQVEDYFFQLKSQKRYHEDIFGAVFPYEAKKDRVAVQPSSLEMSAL
T1 sequence (P29475 whole entry): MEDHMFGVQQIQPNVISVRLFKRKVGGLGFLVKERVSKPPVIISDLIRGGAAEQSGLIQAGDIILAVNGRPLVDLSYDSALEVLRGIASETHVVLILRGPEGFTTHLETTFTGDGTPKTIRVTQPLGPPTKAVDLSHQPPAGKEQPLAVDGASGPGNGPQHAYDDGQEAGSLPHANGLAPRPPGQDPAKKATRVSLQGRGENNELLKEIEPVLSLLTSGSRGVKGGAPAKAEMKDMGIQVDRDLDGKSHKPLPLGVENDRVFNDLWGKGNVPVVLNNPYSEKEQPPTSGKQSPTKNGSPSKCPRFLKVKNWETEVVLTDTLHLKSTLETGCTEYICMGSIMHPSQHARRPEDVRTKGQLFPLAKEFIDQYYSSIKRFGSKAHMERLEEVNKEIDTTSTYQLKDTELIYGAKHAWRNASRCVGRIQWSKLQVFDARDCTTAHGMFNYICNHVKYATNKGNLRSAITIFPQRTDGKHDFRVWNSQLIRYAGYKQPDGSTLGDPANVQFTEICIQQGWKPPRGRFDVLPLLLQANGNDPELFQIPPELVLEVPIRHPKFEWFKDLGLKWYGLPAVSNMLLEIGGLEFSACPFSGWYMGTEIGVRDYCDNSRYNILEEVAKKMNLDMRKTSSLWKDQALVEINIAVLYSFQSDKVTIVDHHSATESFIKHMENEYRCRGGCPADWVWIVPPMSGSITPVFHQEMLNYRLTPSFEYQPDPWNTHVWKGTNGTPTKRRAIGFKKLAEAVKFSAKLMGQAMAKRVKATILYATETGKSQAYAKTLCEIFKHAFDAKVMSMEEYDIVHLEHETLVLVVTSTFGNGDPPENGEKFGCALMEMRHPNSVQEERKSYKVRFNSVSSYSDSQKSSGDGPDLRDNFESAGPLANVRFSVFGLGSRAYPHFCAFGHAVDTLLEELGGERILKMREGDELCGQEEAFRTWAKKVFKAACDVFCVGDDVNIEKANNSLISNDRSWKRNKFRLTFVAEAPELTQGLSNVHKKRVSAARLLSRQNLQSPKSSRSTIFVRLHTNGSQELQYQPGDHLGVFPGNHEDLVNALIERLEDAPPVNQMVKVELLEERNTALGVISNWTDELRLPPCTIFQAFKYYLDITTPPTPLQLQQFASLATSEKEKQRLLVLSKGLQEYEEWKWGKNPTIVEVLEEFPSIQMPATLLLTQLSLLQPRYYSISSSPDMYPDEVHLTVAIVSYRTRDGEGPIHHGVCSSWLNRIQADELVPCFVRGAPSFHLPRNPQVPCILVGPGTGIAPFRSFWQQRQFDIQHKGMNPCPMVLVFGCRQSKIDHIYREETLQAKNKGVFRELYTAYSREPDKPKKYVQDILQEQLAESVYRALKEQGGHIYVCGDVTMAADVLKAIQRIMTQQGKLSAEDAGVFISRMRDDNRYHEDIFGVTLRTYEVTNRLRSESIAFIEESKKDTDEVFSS

Turning to `COc1cc(N)c(C2=NN(C(=O)CCc3ccccc3)CC2)cc1OC`, the inhibition at Nitric oxide synthase 1 [1] turned out to be 55.3%; in assay [3], 23.7%. Besides, the concentration for half-maximal inhibition (IC50) at Nitric oxide synthase 1 [2] was 880 µM.
For the molecule `Nc1ccc(Cl)cc1C1=NN(C(=O)C2CC2)CC1`, the inhibition at Nitric oxide synthase 1 [1] came to 70.2%; in assay [3], 18.9%.
The matching figures for `CCC(=O)N1CCC(c2cc(OC)ccc2N)=N1`: 53.3% and 20.4%.
The matching figures for `COc1cc(N)c(C2=NN(C(=O)c3ccccc3)CC2)cc1OC`: 25.1% and 28.9%.
For `CC(=O)N1CCC(c2cc(Cl)ccc2N)=N1`, the inhibition is 47.6% at Nitric oxide synthase 1 [1] and 1.03% in assay [3].
The matching figures for `COc1ccc(N)c(C2=NN(C(=O)CCc3ccccc3)CC2)c1`: 25.9% and 21.2%.
The like results for `Nc1cc(Cl)c(Cl)cc1C1=NN(C(=O)C2CC2)CC1` were, in that order, 50.5% and 15.5%.
With `COc1ccc(N)c(C2=NN(C(=O)C3CCCCC3)CC2)c1`, the inhibition at Nitric oxide synthase 1 [1] was 62.2%; in assay [3] it was 13.2%.
The matching figures for `COc1ccc(N)c(C2=NN(C(=O)C3CC3)CC2)c1`: 62.2% and 19.9%.
On to `Nc1ccccc1C1=NN(C(=O)C2CC2)CC1`, for which the inhibition on Nitric oxide synthase 1 [1] came out at 38.8%; in assay [3] it was 14.8%.
The like results for `COc1ccc(N)c(C2=NN(C(=O)C3CCC3)CC2)c1` were, in that order, 38.3% and 1.91%.
The matching figures for `COc1ccc(N)c(C2=NN(C(=O)c3ccccc3)CC2)c1`: 58.9% and 12.2%.
Regarding `COc1cc(N)c(C2=NN(C(=O)CCc3ccccc3)CC2)c(OC)c1OC`, the values for the inhibition (at Nitric oxide synthase 1 [1]; in assay [3]) were 82.5% and 18.3%, respectively. In addition, the IC50 at Nitric oxide synthase 1 [2] amounted to 400 µM.
Take `CCCC(=O)N1CCC(c2cc(Cl)ccc2N)=N1`: the figures for the inhibition (at Nitric oxide synthase 1 [1]; in assay [3]) were 34.4% and 0.29%, respectively.
The matching figures for `Nc1ccccc1C1=NN(C(=O)CCc2ccccc2)CC1`: 7.36% and 5.64%.
The like results for `Nc1cc(Cl)c(Cl)cc1C1=NN(C(=O)CCc2ccccc2)CC1` were, in that order, 2.97% and 50.2%.
The matching figures for `CCC(=O)N1CCC(c2ccccc2N)=N1`: 36.5% and 6.88%.
For the molecule `CCCCC(=O)N1CCC(c2cc(OC)ccc2N)=N1`, the results for the inhibition (at Nitric oxide synthase 1 [1]; in assay [3]) were 49.8% and 0.18%, respectively.
The like results for `COc1cc(N)c(C2=NN(C(=O)C3CC3)CC2)cc1OC` were, in that order, 19.6% and 25.2%.
`Nc1cc(Cl)c(Cl)cc1C1=NN(C(=O)Cc2ccccc2)CC1`: the results for the inhibition (at Nitric oxide synthase 1 [1]; in assay [3]) were 21.6% and 49.2%, respectively.
The matching figures for `CC(=O)N1CCC(c2ccccc2N)=N1`: 33.7% and 7.73%.
On to `Nc1ccc(Cl)cc1C1=NN(C(=O)Cc2ccccc2)CC1`, for which the inhibition turned out to be 18.2% at Nitric oxide synthase 1 [1] and 34.6% in assay [3].
Consider `Nc1ccccc1C1=NN(C(=O)Cc2ccccc2)CC1`, for which the inhibition is 2.68% on Nitric oxide synthase 1 [1] and 2.31% in assay [3].
For `COc1cc(N)c(C2=NN(C(=O)C3CC3)CC2)c(OC)c1OC`, the inhibition at Nitric oxide synthase 1 [1] stood at 0.05%; in assay [3], 30.1%.
The like results for `Nc1cc(Cl)c(Cl)cc1C1=NN(C(=O)c2ccccc2)CC1` were, in that order, 0.62% and 36.1%.
In the case of `CCC(=O)N1CCC(c2cc(Cl)ccc2N)=N1`, the inhibition was found to be 46.1% on Nitric oxide synthase 1 [1] and 13.7% in assay [3].
The matching figures for `COc1ccc(N)c(C2=NN(C(=O)C3CCCC3)CC2)c1`: 49.9% and 1.85%.
Turning to `COc1cc(N)c(C2=NN(C(=O)c3ccccc3)CC2)c(OC)c1OC`, the inhibition on Nitric oxide synthase 1 [1] was 62.9%; in assay [3], 8.14%. Besides, the IC50 on Nitric oxide synthase 1 [2] was 530 µM.
With `COc1cc(N)c(C2=NN(C(=O)Cc3ccccc3)CC2)c(OC)c1OC`, the inhibition at Nitric oxide synthase 1 [1] amounted to 48.4%; in assay [3], 23.4%.
As for `COc1cc(N)c(C2=NN(C(=O)Cc3ccccc3)CC2)cc1OC`, the inhibition is 35.1% at Nitric oxide synthase 1 [1] and 21% in assay [3].
For the molecule `Nc1ccc(Cl)cc1C1=NN(C(=O)c2ccccc2)CC1`, the inhibition on Nitric oxide synthase 1 [1] amounted to 61.1%; in assay [3], 17%.
The matching figures for `COc1ccc(N)c(C2=NN(C(=O)Cc3ccccc3)CC2)c1`: 0.03% and 15%.
As for `CCCC(=O)N1CCC(c2ccccc2N)=N1`, the inhibition at Nitric oxide synthase 1 [1] was 52.4%.
Take `Nc1ccc(Cl)cc1C1=NN(C(=O)CCc2ccccc2)CC1`: the inhibition was 32.4% on Nitric oxide synthase 1 [1] and 31.4% in assay [3].
The like results for `Nc1ccccc1C1=NN(C(=O)c2ccccc2)CC1` were, in that order, 57% and 8.7%.
Take `CCCC(=O)N1CCC(c2cc(OC)ccc2N)=N1`: the inhibition turned out to be 34.7% at Nitric oxide synthase 1 [1] and 13.1% in assay [3].
`COc1ccc(N)c(C2=NN(C(C)=O)CC2)c1`: the results for the inhibition (on Nitric oxide synthase 1 [1]; in assay [3]) were 38% and 20.4%, respectively.

The term inhibition denotes the percentage by which the read-out fell short of the control. Broadly, the IC50 is the concentration at which inhibition is half-maximal.
